Reference: ChEMBL document CHEMBL3779804, “Novel Ferroptosis Inhibitors with Improved Potency and ADME Properties” (J Med Chem, 2016)
In brackets after ≈: the same amount, converted by molar mass.

Columns and labels:
[1] = Antiferroptotic activity in human IMR32 neuroblastoma cells assessed as inhibition of erastin-induced cell death preincubated for 1 hr before erastin stimulation and measured after 13 hrs by fluorescence plate reader method; assay type: functional; settings: IMR-32
Outline: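 Human IMR-32 neuroblastoma cells seeded at 25,000/well, next day pretreated 1 h in triplicate with a 1/3 dilution series (5 μM to 0.68 nM) plus Sytox Green (1.6 μM), then stimulated with erastin (10 μM). Sytox Green fluorescence (ex 485/em 520 nm) read after 13 h; Triton-X100 (0.05%) lysis as 100% death reference; % death background-corrected; IC50 determined.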

[2] = Kinetic solubility of the compound in PBS buffer at pH 7.4 after 2 hrs at 37 deg C by turbidimetric analysis; assay type: physicochemical; settings: read-out: Kinetic_solubility
Outline: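 Turbidimetric kinetic solubility by UV-vis reading; final test concentrations 3.125–200 μM, from DMSO solution diluted into 10 mM PBS pH 7.4.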

[3] = Half life in human liver microsomes by LC/MS/MS analysis; assay type: ADME
Outline: (§1)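 Compound incubated with liver microsomes (CYP450 and other NADP-dependent enzymes); parent loss monitored and expressed as half-life in min.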

[4] = Half life in mouse liver microsomes by LC/MS/MS analysis; assay type: ADME; outline: as §1
[5] = Stability in human plasma assessed as percentage recovery after 6 hrs by LC/MS/MS analysis; assay type: ADME, cell-free; settings: read-out: Drug recovery
Outline: (§2)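 Compound incubated in plasma up to 6 h; result given as percentage of parent compound remaining.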

[6] = Stability in mouse plasma assessed as percentage recovery after 6 hrs by LC/MS/MS analysis; assay type: ADME, cell-free; settings: read-out: Drug recovery; outline: as §2
[7] = Antiferroptotic activity in human HT1080 cells assessed as inhibition of erastin-induced cell death by Alamar blue assay; assay type: functional, cell-based; settings: HT-1080
[8] = Antiferroptotic activity in human HT1080 cells assessed as inhibition of erastin-induced cell death; assay type: functional, cell-based; settings: HT-1080
[9] = Antiferroptotic activity in human HT1080 cells assessed as inhibition of erastin-induced cell death by cell based assay; assay type: functional; settings: HT-1080
[10] = Half life in C57BL/6 mouse plasma; assay type: ADME, cell-free
[11] = Intrinsic clearance in C57BL/6 mouse liver microsomes; assay type: ADME

CCOC(=O)c1ccc(NC2CCCCC2)c(N)c1
IC50 [1]: 0.018 µM | solubility kinetic at 2 h [2]: > 200 µM | half-life [3]: 6.9 min | half-life [4]: 1.9 min | remaining at 6 h [5]: 100% | remaining at 6 h [6]: 0% | IC50 [7]: 0.095 µM

CCOC(=O)c1ccc(NC2CCCCC2)c(NCc2ccccc2)c1
IC50 [8]: 0.006 µM

CNS(=O)(=O)c1ccc(NC2C3CC4CC(C3)CC2C4)c(NCc2ccccc2)c1 (centres undefined)
IC50 [1]: 0.0049 µM

CCNS(=O)(=O)c1ccc(NC2CC3CCC2C3)c(NCc2ccccc2)c1 (centres undefined)
IC50 [1]: 0.003 µM

CCNS(=O)(=O)c1ccc(NC2CCCCCCC2)c(NCc2ccccc2)c1
IC50 [1]: 0.0024 µM

CCNS(=O)(=O)c1ccc(NC2CCCC2)c(NCc2ccncc2)c1
IC50 [1]: 0.036 µM

CCNS(=O)(=O)c1ccc(NC2CCCCC2)c(N)c1
IC50 [1]: 0.067 µM | solubility kinetic at 2 h [2]: 12.5 µM (≈ 3.72 µg/mL) | half-life [3]: 37 min | half-life [4]: 31 min | remaining at 6 h [5]: 81.9% | remaining at 6 h [6]: 86.2%

CC(C)(C)NS(=O)(=O)c1ccc(NC2CCCCC2)c(NCc2ccncc2)c1
IC50 [1]: 0.011 µM

CNS(=O)(=O)c1ccc(NC2CCCCC2)c(N)c1
IC50 [1]: 0.076 µM

CCNC(=O)c1ccc(NC2C3CC4CC(C3)CC2C4)c(NCc2ccncc2)c1 (centres undefined)
IC50 [1]: 0.0034 µM | solubility kinetic at 2 h [2]: 25 µM (≈ 10.1 µg/mL) | half-life [3]: 16 min | half-life [4]: 30 min | remaining at 6 h [5]: 100% | remaining at 6 h [6]: 100%

CCNS(=O)(=O)c1ccc(NC2CC3CCC2C3)c(NCc2ccncc2)c1 (centres undefined)
IC50 [1]: 0.0094 µM

CNS(=O)(=O)c1ccc(NC2C3CC4CC(C3)CC2C4)c(NCc2ccncc2)c1 (centres undefined)
IC50 [1]: 0.0064 µM

CCNC(=O)c1ccc(NC2CCCCC2)c(NCc2ccccc2)c1
IC50 [1]: 0.021 µM

COC(=O)c1ccc(NC2CCCCC2)c(N)c1
IC50 [1]: 0.034 µM

CCNS(=O)(=O)c1ccc(NC2C3CC4CC(C3)CC2C4)c(N)c1 (centres undefined)
IC50 [1]: 0.017 µM

CCNS(=O)(=O)c1ccc(NC2CCCCCCC2)c(N)c1
IC50 [1]: 0.0093 µM

CC(C)(C)NS(=O)(=O)c1ccc(NC2CCCCC2)c(NCc2ccccc2)c1
IC50 [1]: 0.0062 µM

CCNC(=O)c1ccc(NC2CCCCC2)c(NCc2ccncc2)c1
IC50 [1]: 0.026 µM

CCNS(=O)(=O)c1ccc(NC2CCCCC2)c(NCc2ccccc2)c1
IC50 [1]: 0.004 µM | solubility kinetic at 2 h [2]: 12.5 µM (≈ 4.84 µg/mL) | half-life [3]: 88 min | half-life [4]: 187 min | remaining at 6 h [5]: 100% | remaining at 6 h [6]: 98.6%

CCNC(=O)c1ccc(NC2C3CC4CC(C3)CC2C4)c(NCc2ccccc2)c1 (centres undefined)
IC50 [1]: 0.0065 µM

CCNC(=O)c1ccc(NC2C3CC4CC(C3)CC2C4)c(N)c1 (centres undefined)
IC50 [1]: 0.014 µM

CC(C)(C)NS(=O)(=O)c1ccc(NC2C3CC4CC(C3)CC2C4)c(N)c1 (centres undefined)
IC50 [1]: 0.006 µM

CCNS(=O)(=O)c1ccc(NC2CC2)c(NCc2ccncc2)c1
IC50 [1]: 0.128 µM

CC(C)(C)NS(=O)(=O)c1ccc(NC2C3CC4CC(C3)CC2C4)c(NCc2ccncc2)c1 (centres undefined)
IC50 [1]: 0.0052 µM

CCNS(=O)(=O)c1ccc(NC2CCCC2)c(NCc2ccccc2)c1
IC50 [1]: 0.0082 µM

CCNS(=O)(=O)c1ccc(NC2C3CC4CC(C3)CC2C4)c(NCc2ccccc2)c1 (centres undefined)
IC50 [1]: 0.0035 µM | solubility kinetic at 2 h [2]: 12.5 µM (≈ 5.5 µg/mL) | half-life [3]: 36 min | half-life [4]: 31 min | remaining at 6 h [5]: 100% | remaining at 6 h [6]: 99.4%

CCNS(=O)(=O)c1ccc(NC2CC2)c(N)c1
IC50 [1]: 0.076 µM

CCNS(=O)(=O)c1ccc(NC2CC2)c(NCc2ccccc2)c1
IC50 [1]: 0.061 µM

CCNS(=O)(=O)c1ccc(NC2CCCCC2)c(NCc2ccncc2)c1
IC50 [1]: 0.023 µM

Nc1cc(C(=O)O)ccc1NC1CCCCC1
IC50 [1]: 0.21 µM

CC(C)(C)OC(=O)c1ccc(NC23CC4CC(CC(C4)C2)C3)c(/N=C\c2cncnc2)c1
IC50 [9]: 0.35 µM | half-life [10]: ≥ 120 min | CLH [11]: < 0.5 mL/min/g

CNS(=O)(=O)c1ccc(NC2CCCCC2)c(NCc2ccncc2)c1
IC50 [1]: 0.015 µM

CCNS(=O)(=O)c1ccc(NC2CCCCCCC2)c(NCc2ccncc2)c1
IC50 [1]: 0.022 µM

CCNS(=O)(=O)c1ccc(NC2CC3CCC2C3)c(N)c1 (centres undefined)
IC50 [1]: 0.028 µM

CCNS(=O)(=O)c1ccc(NC2C3CC4CC(C3)CC2C4)c(NCc2ccncc2)c1 (centres undefined)
IC50 [1]: 0.0039 µM | solubility kinetic at 2 h [2]: 12.5 µM (≈ 5.51 µg/mL) | half-life [3]: 64 min | half-life [4]: 26 min | remaining at 6 h [5]: 100% | remaining at 6 h [6]: 100%

CNS(=O)(=O)c1ccc(NC2C3CC4CC(C3)CC2C4)c(N)c1 (centres undefined)
IC50 [1]: 0.011 µM

CC(C)(C)NS(=O)(=O)c1ccc(NC2C3CC4CC(C3)CC2C4)c(NCc2ccccc2)c1 (centres undefined)
IC50 [1]: 0.0034 µM

CC(C)(C)NS(=O)(=O)c1ccc(NC2CCCCC2)c(N)c1
IC50 [1]: 0.027 µM

CNS(=O)(=O)c1ccc(NC2CCCCC2)c(NCc2ccccc2)c1
IC50 [1]: 0.0037 µM

CCNS(=O)(=O)c1ccc(NC2CCCC2)c(N)c1
IC50 [1]: 0.082 µM

CCNC(=O)c1ccc(NC2CCCCC2)c(N)c1
IC50 [1]: 0.088 µM
